Source: PubChem BioAssay (The Scripps Research Institute Molecular Screening Center)
An excerpt weighted towards active compounds, which were near 1.8% of everything screened.
M5 ag: agonists of human muscarinic M5 receptor (CHRM5). P08912. CHO-K1 hM5 cells, Fluo-8 calcium fluorescence; 0% DMSO wells, 100% maximal acetylcholine response. activation, % at 3 µM. 0.19% of 360,000 active;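 active = activation above the run's mean over test compounds plus 3 SD, cut at about 23% in these data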;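 also: signal is peak over basal fluorescence ratio across the kinetic read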
Target sequence (P08912 whole entry, looked up): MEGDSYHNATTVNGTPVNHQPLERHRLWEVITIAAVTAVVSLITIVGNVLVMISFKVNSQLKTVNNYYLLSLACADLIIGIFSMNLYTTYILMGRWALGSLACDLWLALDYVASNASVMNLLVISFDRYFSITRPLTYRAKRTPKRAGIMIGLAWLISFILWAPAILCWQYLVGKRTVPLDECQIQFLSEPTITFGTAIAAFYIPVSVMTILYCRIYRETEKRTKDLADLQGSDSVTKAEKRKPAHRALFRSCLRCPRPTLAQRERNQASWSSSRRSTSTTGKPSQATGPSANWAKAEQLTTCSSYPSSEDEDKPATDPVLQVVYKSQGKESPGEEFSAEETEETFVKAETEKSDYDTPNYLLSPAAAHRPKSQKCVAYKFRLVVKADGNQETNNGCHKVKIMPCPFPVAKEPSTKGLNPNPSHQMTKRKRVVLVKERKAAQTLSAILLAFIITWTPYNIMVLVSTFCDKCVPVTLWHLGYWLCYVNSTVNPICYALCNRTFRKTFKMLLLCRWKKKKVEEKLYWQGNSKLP
M5 PAM: positive allosteric modulators of human muscarinic M5 receptor. CHO-K1 hM5, Fluo-8 calcium, ACh EC20 PAM; 0% = ACh EC20, 100% = ACh EC100. activation, % at 3 µM. 0.3% of 360,000 active. AID 624038;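 active = activation above the run cutoff, the mean activation of all test compounds plus 3 SD, cut at about 18% in these data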
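System: CHO-K1 cell line with stable human muscarinic M5 receptor expression | Also added: EC20 acetylcholine as agonist stimulus | Compound: One concentration, 3 µM final (nominal) | Timing: Fluo-8 loading 80 min at 37 °C plus 30 min room temperature | Measured by: Fluo-8 calcium dye fluorescence, kinetic read | Read-out basis: % activation, ACh-normalized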
CHRM4 agonist: agonists of human muscarinic M4 receptor (CHRM4); P08173; CHO-K1 hM4/Gqi5, Fluo-8 calcium fluorescence; vehicle 0%, full acetylcholine response 100%; activation, % at 3 µM; 0.14% of 360,000 active;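 active = activation above the run mean over all test wells plus 3 SD, cut at about 32% in these data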;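 also: peak over basal fluorescence ratio per well then scaled between controls; 0% = DMSO wells and 100% = acetylcholine at EC100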
M4 antag: blocks acetylcholine activation of human M4 receptor; CHO-hM4 cells, ACh EC80, Fluo-8 calcium fluorescence; inhibition, % at 3 µM; 0.73% of 360,000 active;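 active = inhibition above its plate's cutoff, the mean inhibition of sample wells plus 3 SD, cut at about 27% in these data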;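 also: 0% = acetylcholine EC80 with DMSO and 100% = DMSO without agonist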
CHRM5 antagonist: CHRM5 antagonism in calcium assay | P08912 | CHO-hM5 cells, Fluo-8 calcium fluorescence, ACh EC80 | inhibition, % at 3 µM | 0.59% of 360,000 active | AID 624040;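 active = inhibition above a per-plate cutoff, the mean of that plate's test compounds plus 3 SD, cut at about 27% in these data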;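 also: 0% = acetylcholine EC80 with DMSO and 100% = DMSO without agonist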
M4 PAM: potentiates acetylcholine response at human M4 receptor; AID 624126; 0.4% of 360,000 active; activation, % at 3 µM; CHO-K1 hM4/Gqi5, Fluo-8 calcium fluorescence, ACh EC20; 0% = ACh EC20, 100% = maximal ACh;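 active = activation above its plate's cutoff, the mean activation of sample wells plus 3 SD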
* hit, by the source's call.

SMILES | M5 ag | M5 PAM | CHRM4 agonist | M4 antag | CHRM5 antagonist | M4 PAM
COC(=O)c1ccc(C(=O)NC2CCSc3ccccc32)cc1 (stereo unspecified) | -4 | 2 | 1 | 6 | -6 | -2
CCCS(=O)(=O)NC(=O)C1(C)CCN1C(=O)Cc1ccc(Cl)cc1Cl (stereo unspecified) | -1 | 1 | 1 | 3 | 5 | 0
COC(=O)c1ccc(/C(O)=C(\C#N)c2nc3ccccc3s2)cc1 | 9 | 0 | 9 | 0 | 0 | -3
CCOC(=O)c1cnc2ccc(Cl)cc2c1NCCN(C)C | -2 | 0 | 4 | 4 | 5 | 27*
O=C(NCC1CCCO1)c1ccccc1 (stereo unspecified) | -7 | 1 | 0 | 5 | -4 | 0
O=c1[nH]c2c(c(=O)[nH]1)OCN(Cc1ccccc1)C2 | 3 | 10 | 0 | -2 | 4 | -2
Clc1ccc(OCCN2CCN(c3ncnc4sccc34)CC2)cc1 | 4 | -17 | 12 | 35* | 33* | -17
c1ccc2c(c1)OCC(CNCC1COc3ccccc3O1)O2 (stereo unspecified) | -1 | -5 | 1 | 11 | 7 | -1
CCCN(Cc1nnc(-c2cccs2)o1)C(=O)c1cccc(S(=O)(=O)N2CCOCC2)c1 | 0 | 7 | 2 | -6 | 2 | -1
O=C(NCc1cccnc1)c1cccc(S(=O)(=O)N2CCOCC2)c1 | 4 | 31* | 1 | 9 | 3 | 12
O=C(CC1CCCCC1)NCc1ccccn1 | 2 | -2 | 0 | 0 | 7 | 3
COc1cc(/C=C2\SC(=Nc3ccccc3)NC2=O)cc(Cl)c1O | 64* | -20 | 84* | 44* | 45* | -22
Cc1ccc(C(=O)N2CCN(c3ccccn3)CC2)cc1C | 2 | 1 | 2 | -4 | 11 | 15*
Cc1cc(C)nc(SCC(=O)Nc2ccnc3ccccc23)n1 | 7 | -20 | 14 | 10 | 35* | -8
CCc1nc2ccc(C(=O)N3CCN(S(=O)(=O)CC)CC3)cn2c1N(CC)Cc1cccc(Br)c1 | -4 | -6 | 2 | -11 | -8 | 0
Cc1ccc(NC(=O)COC(=O)CCc2nc3ccccc3c(=O)[nH]2)c(Br)c1 | -4 | 1 | 1 | -13 | -2 | 25*
O=C1NC[C@H](c2ccccc2)OC(=O)[C@@H](Cc2ccc(F)cc2)CC/C=C/C[C@H]1CC(=O)N(CCO)Cc1ccccc1 | 5 | -39 | 26 | 20 | 21 | -12
O=C(Nc1nccs1)Oc1ccccc1 | -3 | -1 | 1 | -14 | -2 | 28*
O=C(OCC(=O)N1CCN(C(=O)c2ccco2)CC1)c1cc(-c2cccc(Br)c2)nc2ccccc12 | 6 | -8 | 9 | 28* | 12 | -23
CCN1CCN(CCCNC(=O)C2CCCN(c3nnc(-n4cccc4)s3)C2)CC1 (stereo unspecified) | -2 | -2 | 0 | -10 | -4 | 27*
CN(CCCN1CCCCC1)C(=O)c1cc(COc2ccc(F)cc2F)on1 | -8 | -5 | 0 | 36* | 16 | -15
O=C1c2cccc3c(N4CCCCC4)ccc(c23)C(=O)N1c1ccccn1 | 3 | -3 | 2 | -2 | 3 | 3
CC(=O)Nc1ccc(S(=O)(=O)N(C)CC(=O)OCC(=O)Nc2cccnc2Cl)cc1 | 4 | -1 | 1 | 27* | 5 | 43*
CSC[C@H]1CN(Cc2ccccc2)C(=O)[C@@H]1CC(=O)Nc1ccc(Br)cc1 | 0 | 0 | 1 | -3 | 3 | 6
CC[N+](C)(CC)CCC/C(=N/O)C(O)(c1ccccc1)c1ccccc1 | -18 | -22 | 0 | 33* | 14 | -14
SMILES | M5 ag | M5 PAM | CHRM4 agonist | M4 antag | CHRM5 antagonist | M4 PAM
COc1ccc(CCNC(=O)CCN2C(=O)[C@@H]3Cc4ccccc4CN3C2=O)cc1 | 10 | -12 | 20 | -13 | -5 | -7
CCOC(=O)c1sc(SCc2ccccc2)c2c1CC(C)(C)CC2=O | 2 | -1 | -1 | -5 | 8 | -1
Cc1ccc2c(c1)C(=O)N1[C@H]3c4ccccc4OC[C@@H]3[C@H](c3ccccc3)[C@]1(C)C(=O)N2 | -6 | -36 | 1 | 53* | 17 | -14
CC(C)(C)OC(=O)N1CCC(CNC(=O)c2ccc(F)cc2)CC1 | -2 | 2 | 9 | -7 | -2 | -12
COc1ccc(CCN(C)C(=O)CN2C(=O)NC3(CCCc4ccccc43)C2=O)cc1OC (stereo unspecified) | 0 | -7 | 2 | -29 | 2 | 27*
COc1ccc(Cc2nnc(NC(=O)CSc3ccc(C)cc3)s2)cc1OC | 74* | -5 | 95* | -6 | -3 | 1
O=C(CN1C(=O)NC2(CCCC2)C1=O)Nc1ccc(F)cc1 | 0 | -4 | 1 | 42* | 3 | 38*
C(=C\c1ccccc1)/CN1CCN(C(c2cc3ccccc3o2)c2nnnn2-c2ccc3c(c2)OCCO3)CC1 (stereo unspecified) | -4 | -23 | 1 | 13 | 42* | -10
O=C(c1ccc(-c2nc3ccccc3s2)o1)N1CCN(c2ccccc2O)CC1 | -5 | -17 | 9 | -1 | 34* | -5
Cc1cc(-n2[nH]c(C)c(C)c2=O)nc(-c2ccccc2O)n1 | 0 | 37* | 9 | 2 | 42* | 9
CN(C(=O)Cn1cnc2sccc2c1=O)C1CCCCC1 | -2 | 4 | 1 | -21 | -4 | 3
CCN(C(=O)CSc1nc2ccc(Cl)cc2[nH]1)C1CCS(=O)(=O)C1 (stereo unspecified) | 3 | 9 | 1 | -5 | 4 | 4
O=C(c1cccs1)N1CCc2ccccc2C1 | -8 | 1 | 1 | -12 | -9 | 3
CC1CCCN(CCOc2ccc(Br)cc2)C1 (stereo unspecified) | -3 | -1 | 4 | -8 | 4 | 12
CCCCNC(=O)NC1(C(F)(F)F)Oc2ccccc2O1 | -7 | 2 | 0 | -6 | -7 | 2
CN1CCN(S(=O)(=O)c2ccc(NC(=O)c3cccc(S(=O)(=O)N4CCCC4)c3)cc2)CC1 | -6 | -21 | 1 | 37* | 29* | -19
COCCNC(=O)C(OC(=O)c1ccco1)c1ccccc1F (stereo unspecified) | 2 | 1 | 0 | -7 | 5 | 5
